The values below come from ChEMBL document CHEMBL1157925, “Identification of a novel series of potent RON receptor tyrosine kinase inhibitors” (Bioorg Med Chem Lett, 2010).

Each structure is given as a SMILES string. A value given as a limit tells only on which side of the number the result lay.

For series [1], the target named is Vascular endothelial growth factor receptor 2 (Homo sapiens, UniProt P35968). In words: Inhibition of VEGFR2. A digest of the protocol:
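GST-fused VEGFR-2/KDR catalytic domain from baculovirus-infected Sf9 cells, glutathione-agarose purified, 5 nM. Buffer: 60 mM Hepes pH 7.5, 3 mM MgCl2, 3 mM MnCl2, 1.2 mM β-mercaptoethanol, 0.1 mg/mL BSA, 3 µM vanadate. Mg-ATP at 2× Km. Enzyme, inhibitor and ATP were first combined for 4 min on ice. Reaction ran on immobilized poly(Glu4,Tyr) at 30 °C for 10 min and was stopped with EDTA. DELFIA Eu-anti-phosphotyrosine read-out. Seven concentrations in triplicate; IC50 from a 4-parameter fit.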

The target of series [2] is Phosphatidylinositol 4,5-bisphosphate 3-kinase catalytic subunit beta isoform (Homo sapiens) (UniProt P42338). The series is described as follows: Inhibition of PI3Kbeta. The note with it: concentration not given here. A digest of the protocol:
(§1)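 Outsourced kinase panel of 23 enzymes (Millipore KinaseProfiler); single test concentration of 0.1 µM; percent inhibition of kinase activity reported.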

For series [3], the target named is 3-phosphoinositide-dependent protein kinase 1 (Homo sapiens) (UniProt O15530). In words: Inhibition of PDK1. The note with it: concentration not given here.
Series [4] addresses Focal adhesion kinase 1 (Homo sapiens) (UniProt Q05397). In words: Inhibition of FAK. As to conditions: concentration not given here. A digest of the protocol:
as §1

The target in series [5] is Serine/threonine-protein kinase haspin (Homo sapiens) (UniProt Q8TF76). In words: Inhibition of haspin. The note with it: concentration not given here. The gist of the method:
as §1

The target of series [6] is Inhibitor of nuclear factor kappa-B kinase subunit beta (Homo sapiens) (UniProt O14920). The series is described as follows: Inhibition of IKK-beta. As to conditions: concentration not given here; call rule not given here. The gist of the method:
as §1

The target of series [7] is Glycogen synthase kinase-3 beta (Homo sapiens) (UniProt P49841). In words: Inhibition of GSK3-beta. As to conditions: concentration not given here. A digest of the protocol: as §1
Series [8] concerns the target LIM domain kinase 1 (Homo sapiens) (UniProt P53667). In words: Inhibition of LIMK1. As to conditions: concentration not given here. A digest of the protocol: as §1
Series [9] has as its target Angiopoietin-1 receptor (Homo sapiens) (UniProt Q02763). In words: Inhibition of Tie2. As to conditions: concentration not given here. The gist of the method:
as §1

Series [10] can be described thus: Oral bioavailability in rat at 5 mg/kg, po. It counts as ADME, organism-based. The note with it: in vivo.
A short description of series [11]: Clearance in rat at 2.5 mg/kg, iv and 5 mg/kg, po. The format is ADME, organism-based. As to conditions: in vivo.
In series [12] the target is ALK tyrosine kinase receptor (Homo sapiens) (UniProt Q9UM73). The series is described as follows: Inhibition of ALK. As to conditions: concentration not given here. A digest of the protocol: as §1
Series [13] has as its target Macrophage-stimulating protein receptor (Homo sapiens, UniProt Q04912). In words: Inhibition of TPR-tagged RON catalytic domain expressed in HEK293 cells. The format is cell-based.
Series [14] has as its target Dual specificity mitogen-activated protein kinase kinase 1 (Homo sapiens) (UniProt Q02750). The series is described as follows: Inhibition of MEK1. As to conditions: concentration not given here. A digest of the protocol:
as §1

Series [15] has as its target Receptor-type tyrosine-protein kinase FLT3 (Homo sapiens) (UniProt P36888). In words: Inhibition of FLT3. As to conditions: concentration not given here. The gist of the method:
as §1

Series [16] addresses Tyrosine-protein kinase JAK3 (Homo sapiens) (UniProt P52333). The series is described as follows: Inhibition of JAK3. As to conditions: concentration not given here. The gist of the method:
as §1

A further series concerns Rattus norvegicus. The series is described as follows: Cmax in rat at 5 mg/kg, po. Set-up: dose 5 mg/kg, route oral. As to conditions: in vivo. The format is ADME, organism-based.
A further series concerns HCT-116. The series is described as follows: Antitumor activity against human HCT116 cells by MTT assay.
Series [17] deals with Ephrin type-B receptor 4 (Homo sapiens) (UniProt P54760). The series is described as follows: Inhibition of EphB4. The note with it: concentration not given here. The gist of the method:
as §1

Series [18] addresses Cytoplasmic tyrosine-protein kinase BMX (Homo sapiens) (UniProt P51813). The series is described as follows: Inhibition of BMX. The note with it: concentration not given here. The gist of the method: as §1
The target in series [19] is RAF proto-oncogene serine/threonine-protein kinase (Homo sapiens) (UniProt P04049). The series is described as follows: Inhibition of c-Raf. As to conditions: concentration not given here. A digest of the protocol: as §1
In series [20] the target is T1, Hepatocyte growth factor receptor (Homo sapiens, UniProt P08581). In words: Inhibition of c-Met.
The target in series [21] is RAC-alpha serine/threonine-protein kinase (Homo sapiens) (UniProt P31749). In words: Inhibition of PKBalpha. As to conditions: concentration not given here. A digest of the protocol:
as §1

Series [22] addresses Serine/threonine-protein kinase Chk1 (Homo sapiens) (UniProt O14757). The series is described as follows: Inhibition of CHK1. As to conditions: concentration not given here. A digest of the protocol:
as §1

The nature of series [23]: Tmax in rat at 5 mg/kg, po. The format is ADME, organism-based. Set-up: dose 5 mg/kg, route oral. The note with it: in vivo.
Series [24] concerns the target T1, Hepatocyte growth factor receptor. In words: Inhibition of c-Met phosphorylation in human MKN45 cells. It counts as cell-based, MKN-45.
The nature of series [25]: Volume of distribution at steady state in rat at 2.5 mg/kg, iv and 5 mg/kg, po. The format is ADME, organism-based. The note with it: in vivo, read-out: Vdss.
Series [26] is described as follows: Half life in rat at 2.5 mg/kg, iv. It counts as ADME, organism-based. Set-up: dose 2.5 mg/kg, route intravenous. The note with it: in vivo.
Series [27] addresses Serine/threonine-protein kinase pim-1 (Homo sapiens) (UniProt P11309). In words: Inhibition of PIM1. As to conditions: concentration not given here. A digest of the protocol: as §1
Series [28] has as its target Mast/stem cell growth factor receptor Kit (Homo sapiens) (UniProt P10721). The series is described as follows: Inhibition of cKit. The note with it: concentration not given here. A digest of the protocol:
as §1

The target of series [29] is Proto-oncogene tyrosine-protein kinase receptor Ret (Homo sapiens) (UniProt P07949). In words: Inhibition of Ret. The note with it: concentration not given here. The gist of the method: as §1

In turn, `CN(C)CCN(C)C(=O)c1ccc(-c2cc3nccc(Oc4ccc(NC(=O)c5cnn(-c6ccccc6)c5C(F)(F)F)cc4F)c3s2)cc1` returned an IC50 in series [1] of 700 nM.

The molecule `CC(=O)N1CC=C(c2cc3nccc(Oc4ccc(NC(=O)c5cnn(-c6ccccc6)c5C(F)(F)F)cc4F)c3s2)CC1` had an IC50 in [1] of 1400 nM.

Molecule `COC[C@H](C)N(Cc1ccc(-c2cc3nccc(Oc4ccc(NC(=O)c5cnn(-c6ccccc6)c5C(F)(F)F)cc4F)c3s2)cc1)C(C)=O` registered an IC50 in series [1] of 2500 nM.

Molecule `CN(C)[C@H]1CCN(C(=O)c2ccc(-c3cc4nccc(Oc5ccc(NC(=O)c6cnn(-c7ccccc7)c6C(F)(F)F)cc5F)c4s3)cc2)C1` returned an IC50 in series [1] of 1000 nM.

For the molecule `CS(=O)(=O)CCNCc1ccc(-c2cc3nccc(Oc4ccc(NC(=O)c5cnn(-c6ccccc6)c5C(F)(F)F)cc4F)c3s2)cc1`, in [1], the IC50 turned out to be 1100 nM.

In series [1], `CCCc1c(C(=O)Nc2ccc(Oc3ccnc4cc(-c5cn(C)cn5)sc34)c(F)c2)cnn1-c1ccccc1` yielded an IC50 of 1900 nM.

`Cn1cnc(-c2cc3nccc(Oc4ccc(NC(=O)c5cnn(-c6ccccc6)c5)cc4F)c3s2)c1` showed an IC50 in series [1] of 1400 nM.

Take `Cn1cnc(-c2cc3nccc(Oc4ccc(NC(=O)c5cnn(-c6ccccc6)c5C(F)(F)F)cc4F)c3s2)c1`: the inhibition in series [2], in series [3], in [4], in series [5], in series [6] and in series [7] was < 40% throughout. Besides, the inhibition in series [8] is < 40%; in [9], < 40%; in [12] it was < 40%; in [14], < 40%; in series [15], 96%; in series [16], < 40%. Moreover, the inhibition in series [17], in series [18], in [19], in series [21], in series [22] and in series [27] was < 40% throughout. Also, the inhibition in series [28] and in series [29] was < 40% throughout. Further, the bioavailability in series [10] is > 30%. In [11], this molecule gave a clearance of 10.5 mL/min/kg. The IC50 in [13] is 50 nM; in series [1], > 10000 nM; in the series with HCT-116 (Homo sapiens, HCT-116), 80 nM; in [20] it was 150 nM; in series [24], 500 nM. In the series with Rattus norvegicus, this molecule yielded a Cmax normalised of 0.25 µM/mg/kg. For the same molecule, the Tmax in series [23] stood at 6 h. In series [25], the Vd stood at 2.4 L/kg. The same molecule showed a half-life in [26] of 2.7 h.

In series [1], `Cn1cnc(-c2cc3nccc(Oc4ccc(NC(=O)c5cnn(C(C)(C)C)c5C(F)(F)F)cc4F)c3s2)c1` yielded an IC50 of 3000 nM.

The molecule `CN(C)C(=O)c1ccc(-c2cc3nccc(Oc4ccc(NC(=O)c5cnn(-c6ccccc6)c5C(F)(F)F)cc4F)c3s2)nc1` had an IC50 in series [1] of 2500 nM.

As to `COc1cc2nccc(Oc3ccc(NC(=O)c4cnn(-c5ccccc5)c4C(F)(F)F)cc3F)c2cc1OC`, in series [1], the IC50 was > 2000 nM.

Regarding `Cn1ccnc1-c1cc2nccc(Oc3ccc(NC(=O)c4cnn(-c5ccccc5)c4C(F)(F)F)cc3F)c2s1`, the IC50 in series [1] amounted to 1400 nM.

Take `Cn1cnc(-c2cc3nccc(Oc4ccc(NC(=O)N5CCN(c6ccccc6)C5=O)cc4F)c3s2)c1`: the IC50 was 10 nM in [1] and “Not Active” in the series with HCT-116 (hct-116).

In series [1], `COCCNC(=O)c1ccc(-c2cc3nccc(Oc4ccc(NC(=O)c5cnn(-c6ccccc6)c5C(F)(F)F)cc4F)c3s2)nc1` gave an IC50 of 5300 nM.

`Cc1c(C(=O)Nc2ccc(Oc3ccnc4cc(-c5cn(C)cn5)sc34)c(F)c2)cnn1-c1ccccc1`: in series [1], the half-inhibitory concentration (IC50) was 2000 nM.

Turning to `Cn1cnc(-c2cc3nccc(Oc4ccc(NC(=O)c5cnn(C)c5C(F)(F)F)cc4F)c3s2)c1`, the results for the IC50 in [13], in series [1] and in [20] were > 1000 nM, 700 nM and 60 nM, respectively.

With `CN(C)C(=O)c1ccc(-c2cc3nccc(Oc4ccc(NC(=O)c5cnn(-c6ccccc6)c5C(F)(F)F)cc4F)c3s2)cc1`, the IC50 in series [1] came to 1400 nM.

With `CNC(=O)c1cc(Oc2ccc(NC(=O)c3cnn(-c4ccccc4)c3C(F)(F)F)cc2F)ccn1`, the values for the IC50 in series [13], in series [1] and in series [20] were > 10000 nM, > 20000 nM and > 15000 nM, respectively.

Take `Cn1cnc(-c2cc3nccc(Oc4ccc(NC(=O)c5cnn(-c6ccccc6)c5N)cc4F)c3s2)c1`: the IC50 in series [13] was > 1000 nM; in series [1], 800 nM; in [20], 180 nM.

As usually defined, the IC50 is the concentration needed to halve the response being measured. A lower IC50 goes with inhibition by little substance. What is called inhibition is how much of the control response was suppressed. A low value points to a weak effect. The bioavailability is the share of a dose that reaches the circulation, judged against a reference dose that is usually intravenous. A lower bioavailability goes with little systemic uptake. In general, Tmax refers to the time from dosing to the highest level. As a reminder, the half-life is how long it takes for the measured level to halve. Read a low half-life as fast loss.
